# Screens (PubChem BioAssay)
# SENP8 block-1 – SENP8 (human) protease inhibition. actives 0.64% (n = 360,000). recombinant SENP8, Nedd8 substrate fluorescence. Q96LD8. AID 602440. inhibition, % at 20 µM; in the data active = inhibition mostly above about 40%, no sharp cut-off; inactive = mostly below about 27%
# Target sequence (Q96LD8 whole entry, looked up): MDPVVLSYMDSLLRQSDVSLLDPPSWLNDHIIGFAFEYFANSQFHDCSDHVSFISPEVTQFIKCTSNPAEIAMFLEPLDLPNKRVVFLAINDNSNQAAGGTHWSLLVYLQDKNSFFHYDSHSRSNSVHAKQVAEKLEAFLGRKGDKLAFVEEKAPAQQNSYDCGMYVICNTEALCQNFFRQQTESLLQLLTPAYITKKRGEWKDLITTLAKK
# SENP6 block – SENP6 protease inhibition | Q9GZR1 | Recombinant SENP6 catalytic domain, aminoluciferin luminescence | inhibition, % at 10 µM | actives 1.8% (n = 330,000) | AID 2599;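 active = inhibition above about 50% at the single tested dose, limit read from the data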;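 note: plate controls were DMSO wells with enzyme for no effect and DMSO wells lacking enzyme for full effect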
# SENP7 block – inhibitors of human SENP7 protease; recombinant SENP7, Z-RLRGG-aminoluciferin luminescence, 40 min; actives 1.5% (n = 330,000); AID 434973; inhibition, % at 5 µM; Q9BQF6;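 active = inhibition above about 50% at the single test dose, limit read from the data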;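 note: plate controls were DMSO with enzyme for no effect and no enzyme buffer wells for full effect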
# Target sequence (Q9BQF6 706-1050 limits assumed): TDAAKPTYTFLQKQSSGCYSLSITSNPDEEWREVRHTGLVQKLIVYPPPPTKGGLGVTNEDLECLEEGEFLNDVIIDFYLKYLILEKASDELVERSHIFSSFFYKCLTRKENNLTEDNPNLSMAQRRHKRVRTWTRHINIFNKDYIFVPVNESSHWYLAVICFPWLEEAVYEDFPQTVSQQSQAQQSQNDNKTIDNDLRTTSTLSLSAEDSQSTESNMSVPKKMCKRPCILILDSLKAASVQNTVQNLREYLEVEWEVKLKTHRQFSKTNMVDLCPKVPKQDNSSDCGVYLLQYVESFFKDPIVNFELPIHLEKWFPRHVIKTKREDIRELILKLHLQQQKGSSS
# SENP1 FRET inh – blocks the human SENP1 SUMO protease catalytic domain; Q9P0U3; recombinant SENP1 catalytic domain, CyPet-SUMO1-YPet FRET cleavage; inhibition, % at 10 µM; actives 0.21% (n = 360,000);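 active = inhibition at least 30% at 10 µM, raw YFP signal under a set limit, fluorescence ratio 0.5 to 1.5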;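 note: 0% = enzyme with DMSO and 100% = no enzyme wells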
#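 Assay system: hSENP1 catalytic domain, recombinant. Amount: SENP1 enzyme, 20 pM final. Schedule: 50 min reaction, RT, dark. Technique: FRET, CFP and YFP emission. Control set: no-enzyme wells low, DMSO-plus-enzyme wells high control.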
# SENP8 block-2 – blocks the human protease SENP8; inhibition, % at 10 µM; purified SENP8, Z-RLRGG-aminoluciferin cleavage, luminescence; actives 1.2% (n = 330,000); AID 2540; Q96LD8; in the data active = inhibition above about 50%
# SENP8 confirm – human SENP8 inhibition, confirmed. shares compounds with SENP7 block. actives 40% (n = 6,200). Recombinant SENP8, Z-RLRGG-aminoluciferin luminescence, 60 min. inhibition, % at 12.5 µM;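 active = mean inhibition across replicates above about 50%, limit read from the data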
# SENP6 confirm – human SENP6 inhibition, confirmed | shares compounds with SENP7 block | recombinant SENP6, Z-RLRGG-aminoluciferin luminescence | inhibition, % at 12.5 µM | actives 58% (n = 6,200) | AID 488915
# SENP7 conf – human SENP7 inhibition, confirmed. shares compounds with SENP7 block. recombinant SENP7, Z-RLRGG-aminoluciferin luminescence, 40 min. inhibition, % at 12.5 µM. actives 69% (n = 6,200). AID 488917
# Casp3 select – caspase-3 inhibition (SENP selectivity assay); inhibition, % at 12.5 µM; shares compounds with SENP7 block; actives 60% (n = 6,200); AID 488918; purified caspase-3, Z-DEVD-aminoluciferin luminescence, 60 min;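 active = mean inhibition above about 50%, limit read from the data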;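 note: plate controls were enzyme with DMSO for no effect and wells without caspase-3 for full effect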
# Luc interf – interferes with luciferase luminescence in SENP counter-screen | shares compounds with SENP7 block | Pre-incubated SENP8/Z-RLRGG-aminoluciferin, luciferase luminescence interference | inhibition, % at 12.5 µM | actives 39% (n = 6,200);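 active = mean inhibition above about 50% when retested at one dose, limit read from the data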;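 note: plate controls were DMSO wells with completed reaction for no effect and substrate without enzyme for full effect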
# An asterisk follows results filed as active; i = inactive; x = no result given. This is a sample that favours compounds with a hit; in the whole collection about 2.5% have one here.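 Rule for the calls, unless noted: active = mean inhibition above about 50% in the one-dose retest (limit read from the data); inactive = the rest.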
SMILES,SENP8 block-1,SENP6 block,SENP7 block,SENP1 FRET inh,SENP8 block-2,SENP8 confirm,SENP6 confirm,SENP7 conf,Casp3 select,Luc interf
O=C(CCN1C(=O)/C(=C/c2ccccc2Cl)SC1=S)NC1CCCC1,11,2,1,4,8,x,x,x,x,x
CCn1c(SCC(=O)N2CC(C)OC(C)C2)nc2c([nH]c3ccccc32)c1=O (centres undefined),-17,5,-12,2,4,x,x,x,x,x
Oc1ccc(C=Nc2ccc(N3CCOCC3)cc2)c(O)c1,0,-2,2,39,-23,x,x,x,x,x
O=C(O)c1cccc(NC(=O)c2ccc3c(c2)C(=O)N(C2CCCCC2)C3=O)c1,0,95*,97*,2,93*,83*,81*,100*,62*,50
CC(NC(=O)c1ccc(OC2CCN(Cc3ccccn3)CC2)cc1)c1nccs1 (centres undefined),-4,-18,7,-8,-10,x,x,x,x,x
Cc1ccc(S(=O)(=O)N2CCCCC2)cc1NC(=O)c1ccc(Cl)nc1,7,-3,4,-2,2,x,x,x,x,x
O=C(N/N=C/c1ccc(OC(=O)c2ccccc2Br)cc1)c1ccccn1,-1,-9,71*,3,-9,4,3,9,11,6
O=C(Nc1c2c(nn1-c1ccccc1)CS(=O)(=O)C2)c1cc2ccccc2o1,6,-5,-7,1,-8,x,x,x,x,x
Cc1cccc(/C(N)=N/OC(=O)c2ccc(Br)o2)c1,12,80*,78*,-1,70*,53*,77*,94*,86*,31
CCSc1nnc(NC(=O)c2cccnc2Cl)s1,6,26,-2,-2,-13,x,x,x,x,x
O=C(Nc1ccc2c(c1)OCO2)c1cc(Cl)ccn1,4,84*,81*,4,77*,81*,80*,96*,88*,16
Cc1onc(-c2ccccc2Cl)c1C(=O)Oc1cccc2cccnc12,-2,-17,4,1,-2,x,x,x,x,x
Cc1cc(C(=O)CN2C(=O)C(=O)N(CCC3=CCCCC3)C2=O)c(C)n1C,1,-9,6,-4,-13,x,x,x,x,x
COC(=O)c1[nH]c2ccc(C)cc2c1NC(=O)Oc1ccccc1,i,82*,7,2,51*,1,4,12,8,8
O=c1cc(-c2cccs2)oc2ccc(Cl)cc12,-93,55*,50*,-2,34,25,27,51*,46,18
O=C(Cc1ccccc1)Nc1nc(=O)c2ccccc2s1,22,-4,-1,1,-6,x,x,x,x,x
NC(=O)c1ccc(-c2ncc(-c3ccccc3)o2)cc1,-307,-35,52*,1,14,27,52*,59*,40,8
CCNC(=S)N1N=C2c3ccccc3CCC2C1c1ccc(F)cc1 (centres undefined),15,-25,-6,2,-4,x,x,x,x,x
CC1(Oc2ccccc2-c2ccno2)CCN(Cc2csc3ccccc23)C1 (centres undefined),6,x,x,0,x,x,x,x,x,x
CCOC(=O)C1=NN(C(=O)c2ccc(OC)cc2)C(O)(c2ccc(Cl)cc2)C1 (centres undefined),13,-5,-9,20,-3,x,x,x,x,x
Oc1cccc2c(NC(=S)Nc3ccc(OC(F)F)cc3)cccc12,-190,94*,49,-42,80*,-4,15,2,5,15
O=[N+]([O-])c1ccc(-c2nc3ccc([N+](=O)[O-])cc3[nH]2)cc1,28,85*,76*,4,68*,3,30,58*,34,50*
Cc1ccc2oc(/N=C(\N)NC(=O)C3CC3)nc2c1,14,21,0,3,-2,x,x,x,x,x
O=C(c1cc(-c2ccc3c(c2)OCO3)on1)N1CCN(c2ccccc2)CC1,2,-1,0,1,7,x,x,x,x,x
[O-][n+]1c(/C=C/c2ccccc2)ccc2ccccc21,-36,77*,68*,0,11,92*,92*,100*,91*,89*
SMILES,SENP8 block-1,SENP6 block,SENP7 block,SENP1 FRET inh,SENP8 block-2,SENP8 confirm,SENP6 confirm,SENP7 conf,Casp3 select,Luc interf
COC(=O)c1[nH]c2ccccc2c1NC(=O)Oc1ccccc1,i,28,-13,6,-13,x,x,x,x,x
Cc1cc(C)cc(OCC(=O)O/N=C(\N)c2ccccn2)c1,17,-20,7,2,-6,x,x,x,x,x
Cc1cc2ncc(-c3ncc(C(F)(F)F)cc3Cl)cn2n1,-15,-19,59*,-14,26,26,40,77*,79*,28
N#Cc1c(N)nc(SCc2ccncc2)c(C#N)c1-c1cccs1,-62,-9,-3,3,-7,x,x,x,x,x
c1ccc(-c2nc3ccccc3[nH]2)nc1,-29,69*,75*,0,48,61*,60*,88*,90*,70*
CCOc1ccc(/C=N/NC(=O)c2ccoc2C)cc1OC,6,81*,75*,1,64*,82*,80*,93*,93*,80*
C/C(=N/OCc1ccc(Br)cc1)c1ccccn1,31,-6,91*,2,82*,4,88*,100*,75*,49
COc1ccc(C(=O)CCC(C)(C)[N+](=O)[O-])cc1,24,6,-14,3,-5,x,x,x,x,x
Cc1cc(C)n(-c2ccc(C(=O)N3CCN(c4ccccn4)CC3)cc2)n1,-3,-17,-6,2,-6,x,x,x,x,x
N/C(=N\OC(=O)c1ccc(Cl)cc1)c1cccnc1,24,72*,67*,7,36,62*,59*,86*,83*,66*
Cc1c(C)c2ccc(OCC(=O)Nc3ccccn3)cc2oc1=O,-341,64*,95*,4,48,18,8,-2,11,-8
COc1cccc(NC(=O)COc2ccccc2C(N)=O)c1,14,65*,39,2,38,30,27,71*,75*,52*
Cc1cccc(NC(=O)COC(=O)CCc2c[nH]c3ccccc23)c1,7,0,11,1,-4,x,x,x,x,x
O=C(O)c1ccccc1N/N=C\c1ccnc2ccccc12,-29,94*,38,-22,90*,12,100*,103*,97*,94*
COc1cccc(OCc2nc3c4cnn(-c5ccccc5)c4ncn3n2)c1,-96,-22,73*,2,6,-8,1,12,21,4
